Reference: ChEMBL document CHEMBL1135936, “6-[2-(Phosphonomethoxy)alkoxy]pyrimidines with antiviral activity” (J Med Chem, 2002)
Values after ≈ are worked out from the molar mass of the structure shown.

Experiments:
CCRF-CEM [1] = assay: (§1) In vitro cytotoxicity against CCRF-CEM T lymphoblastoid cells; type: functional, Homo sapiens; parameters: concentration or dose not given beside the values
In short: (§2)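 Cells were grown for 72 h at a constant compound concentration of 10 µM, then counted. Growth inhibition is given relative to cell counts in control cultures grown in medium without compound. Lines: mouse L1210 and L929, human HeLaS3 and CCRF-CEM.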

CCRF-CEM [2] = assay: Inhibition of Human immunodeficiency virus (HIV) -1 III B strain induced cytopathicity in CEM cell line; type: functional, cell-based
In short: (§3)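 CEM cells were infected with 100 CCID50 per mL of HIV-1 (IIIB) or HIV-2 (ROD). Cells were seeded into wells containing dilutions of compound and incubated 4 days at 37 °C. CEM giant cell formation was then examined microscopically.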

CCRF-CEM [3] = assay: Inhibition of Human immunodeficiency virus (HIV)-2 ROD strain induced cytopathicity in CEM cell line; type: functional, cell-based; in short: as §3
[4] = tested on: Moloney murine sarcoma virus; assay: Inhibition of moloney sarcoma virus (MSV) induced cytopathicity in C3H/3T3 embryo fibroblast cells; type: functional, organism-based
In short: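 C3H/3T3 murine embryo fibroblasts were seeded in 48-well plates and infected 24 h later with 80 focus-forming units of MSV. MSV stock was prepared from tumours in NMRI mice. Virus adsorbed for 10-120 min at 37 °C, then fresh medium with compound dilutions was added. Transformation was examined microscopically after 6 days.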

E6SM [5] = assay: Inhibition of Herpes simplex virus-1, KOS strain induced cytopathicity in E6SM cell line; type: functional, cell-based; settings: Homo sapiens
In short: (§4)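 Inhibition of virus-induced cytopathicity in confluent cell cultures in 96-well plates inoculated with 100 CCID50 of virus; 1 CCID50 is the virus dose infecting 50% of cultures. EC50 is based on reduction of cytopathicity.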

E6SM [6] = assay: Inhibition of Herpes simplex virus-2 (G strain) induced cytopathicity in E6SM cell line; type: functional, cell-based; settings: Homo sapiens; in short: as §4
E6SM [7] = assay: Inhibition of thymidine kinase deficient Herpes simplex virus-1 VMW 1837 strain induced cytopathicity in E6SM cell line; type: functional, cell-based; settings: Homo sapiens; in short: as §4
Human alphaherpesvirus 3 = assay: Inhibition of Thymidine kinase deficient (TK-) Varicella-Zoster virus (VZV) 07/1 strain induced cytopathicity n HEL cell line; type: functional, organism-based; settings: Human alphaherpesvirus 3, tk-07, HEL; in short: as §4
HEL [8] = assay: Inhibition of Thymidine kinase deficient (TK-) Varicella-Zoster virus (VZV) YS/R strain induced cytopathicity in HEL cell line; type: functional, cell-based; settings: Homo sapiens; in short: as §4
HEL [9] = assay: Inhibition of Varicella-Zoster virus (VZV) OKA strain induced cytopathicity in HEL cell line; type: functional, cell-based; settings: Homo sapiens; in short: as §4
HEL [10] = assay: Inhibition of Varicella-Zoster virus (VZV) YS strain induced cytopathicity in HEL cell line; type: functional, cell-based; settings: Homo sapiens; in short: as §4
HeLa [11] = assay: (§5) In vitro cytotoxicity against human cervix carcinoma HeLa S3 cells; type: functional; parameters: concentration or dose not given beside the values; in short: as §2
L929 [12] = assay: (§6) In vitro cytotoxicity against murine L929 cells; type: functional, Mus musculus; parameters: concentration or dose not given beside the values; in short: as §2
L1210 [13] = assay: (§7) In vitro cytotoxicity against L1210 mouse leukemia cells; type: functional; parameters: concentration or dose not given beside the values; in short: as §2
unidentified adenovirus [14] = assay: In vitro antiadenovirus activity; type: functional, organism-based
In short: (§8)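 HEL fibroblasts, confluent, infected on day 0 with 100 CCID50 of human adenovirus type 2 or type 3. After 2 h adsorption at 37 °C, virus was removed and replaced by serial compound dilutions. Cytopathic effect was scored microscopically on day 7-10 p.i. to derive EC50 and minimum cytotoxic concentration.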

HEL [15] = assay: Inhibitory activity against HEL cell proliferation; type: functional, cell-based; settings: Homo sapiens
unidentified adenovirus [16] = assay: Effective concentration for the inhibition of adenovirus; type: functional, organism-based; in short: as §8
CCRF-CEM [17] = assay: In vitro cytotoxicity against CCRF-CEM lymphoblastoid cells; type: functional, Homo sapiens; in short: as §2
CCRF-CEM [18] = assay: as §1; type: functional, Homo sapiens; in short: as §2
HeLa [19] = assay: as §5; type: functional; in short: as §2
L929 [20] = assay: as §6; type: functional, Mus musculus; in short: as §2
L1210 [21] = assay: as §7; type: functional; in short: as §2

CN(C)c1cc(OCCOCP(=O)(O)O)nc(N)n1
Control (CCRF-CEM [1]): 104% | EC50 (CCRF-CEM [2]): > 100 µg/mL | EC50 (CCRF-CEM [3]): > 100 µg/mL | EC50 [4]: 133 µg/mL (≈ 455 µM) | EC50 (E6SM [5]): > 400 µg/mL | EC50 (E6SM [6]): > 400 µg/mL | EC50 (E6SM [7]): > 400 µg/mL | EC50 (Human alphaherpesvirus 3): > 50 µg/mL | EC50 (HEL [8]): > 50 µg/mL | EC50 (HEL [9]): > 50 µg/mL | EC50 (HEL [10]): > 50 µg/mL | Control (HeLa [11]): 89% | Control (L929 [12]): 104% | Control (L1210 [13]): 88%

Nc1cc(SCCOCP(=O)(O)O)nc(N)n1
Control (CCRF-CEM [1]): 89% | EC50 (CCRF-CEM [2]): 5.5 µg/mL (≈ 19.6 µM) | EC50 (CCRF-CEM [3]): 3 µg/mL (≈ 10.7 µM) | EC50 [4]: 1.7 µg/mL (≈ 6.07 µM) | EC50 (E6SM [5]): 29 µg/mL (≈ 103 µM) | EC50 (E6SM [6]): ≥ 80 µg/mL | EC50 (E6SM [7]): 48 µg/mL (≈ 171 µM) | EC50 (Human alphaherpesvirus 3): 20 µg/mL (≈ 71.4 µM) | EC50 (HEL [8]): 15 µg/mL (≈ 53.5 µM) | EC50 (HEL [9]): 7.5 µg/mL (≈ 26.8 µM) | EC50 (HEL [10]): 7 µg/mL (≈ 25 µM) | Control (HeLa [11]): 98% | Control (L929 [12]): 88% | Control (L1210 [13]): 83% | EC50 (unidentified adenovirus [14]): 78 µg/mL (≈ 278 µM) | EC50 (HEL [15]): 50 µg/mL (≈ 178 µM)

Nc1cc(O)nc(SCCOCP(=O)(O)O)n1
EC50 (CCRF-CEM [2]): > 100 µg/mL | EC50 (CCRF-CEM [3]): > 100 µg/mL | EC50 [4]: 72 µg/mL (≈ 256 µM) | EC50 (E6SM [5]): 240 µg/mL (≈ 853 µM) | EC50 (E6SM [6]): > 400 µg/mL | EC50 (E6SM [7]): > 400 µg/mL | EC50 (Human alphaherpesvirus 3): > 50 µg/mL | EC50 (HEL [8]): > 50 µg/mL | EC50 (HEL [9]): > 50 µg/mL | EC50 (HEL [10]): > 50 µg/mL

CN(C)c1cc(O)nc(N)n1
EC50 (CCRF-CEM [2]): > 100 µg/mL | EC50 (CCRF-CEM [3]): > 100 µg/mL | EC50 [4]: 132 µg/mL (≈ 856 µM) | EC50 (E6SM [5]): > 400 µg/mL | EC50 (E6SM [6]): > 400 µg/mL | EC50 (E6SM [7]): > 400 µg/mL | EC50 (Human alphaherpesvirus 3): > 50 µg/mL | EC50 (HEL [8]): > 50 µg/mL | EC50 (HEL [9]): > 50 µg/mL | EC50 (HEL [10]): > 50 µg/mL

Nc1ncnc2c1ncn2C[C@@H](CO)OCP(=O)(O)O
EC50 (unidentified adenovirus [16]): 0.24 µg/mL (≈ 0.792 µM)

CSc1nc(N)cc(OCCOCP(=O)(O)O)n1
Control (CCRF-CEM [1]): 87% | EC50 (CCRF-CEM [2]): 51 µg/mL (≈ 173 µM) | EC50 (CCRF-CEM [3]): 33 µg/mL (≈ 112 µM) | EC50 [4]: > 40 µg/mL | EC50 (E6SM [5]): > 80 µg/mL | EC50 (E6SM [6]): > 80 µg/mL | EC50 (E6SM [7]): > 80 µg/mL | EC50 (Human alphaherpesvirus 3): > 50 µg/mL | EC50 (HEL [8]): > 50 µg/mL | EC50 (HEL [9]): > 50 µg/mL | EC50 (HEL [10]): > 50 µg/mL | Control (HeLa [11]): 79% | Control (L929 [12]): 92% | Control (L1210 [13]): 96%

Nc1cc(OCCOCP(=O)(O)O)ncn1
Control (CCRF-CEM [17]): 95% | EC50 (CCRF-CEM [2]): > 100 µg/mL | EC50 (CCRF-CEM [3]): > 100 µg/mL | EC50 [4]: 13 µg/mL (≈ 52.2 µM) | EC50 (E6SM [5]): > 16 µg/mL | EC50 (E6SM [6]): > 16 µg/mL | EC50 (E6SM [7]): > 16 µg/mL | EC50 (Human alphaherpesvirus 3): > 50 µg/mL | EC50 (HEL [8]): > 50 µg/mL | EC50 (HEL [9]): > 50 µg/mL | EC50 (HEL [10]): > 50 µg/mL | Control (HeLa [11]): 86% | Control (L929 [12]): 84% | Control (L1210 [13]): 81%

CN(C)c1cc(=O)n(CCOCP(=O)(O)O)c(N)n1
Control (CCRF-CEM [1]): 98% | EC50 (CCRF-CEM [2]): > 100 µg/mL | EC50 (CCRF-CEM [3]): > 100 µg/mL | EC50 [4]: 105 µg/mL (≈ 359 µM) | EC50 (E6SM [5]): > 80 µg/mL | EC50 (E6SM [6]): > 80 µg/mL | EC50 (E6SM [7]): > 80 µg/mL | EC50 (Human alphaherpesvirus 3): > 50 µg/mL | EC50 (HEL [8]): > 50 µg/mL | EC50 (HEL [9]): > 50 µg/mL | EC50 (HEL [10]): > 50 µg/mL | Control (HeLa [11]): 92% | Control (L929 [12]): 99% | Control (L1210 [13]): 90%

CC(C)OP(=O)(COCCSc1cc(N)nc(N)n1)OC(C)C
EC50 (CCRF-CEM [2]): 47 µg/mL (≈ 129 µM) | EC50 (CCRF-CEM [3]): 52 µg/mL (≈ 143 µM) | EC50 (E6SM [5]): > 400 µg/mL | EC50 (E6SM [6]): > 400 µg/mL | EC50 (E6SM [7]): > 400 µg/mL | EC50 (Human alphaherpesvirus 3): > 50 µg/mL | EC50 (HEL [8]): > 50 µg/mL | EC50 (HEL [9]): > 50 µg/mL | EC50 (HEL [10]): > 50 µg/mL

Nc1nc(NC2CC2)cc(OCCOCP(=O)(O)O)n1
Control (CCRF-CEM [18]): 87% | EC50 (CCRF-CEM [2]): > 100 µg/mL | EC50 (CCRF-CEM [3]): > 100 µg/mL | EC50 [4]: > 40 µg/mL | EC50 (E6SM [5]): 240 µg/mL (≈ 789 µM) | EC50 (E6SM [6]): > 80 µg/mL | EC50 (E6SM [7]): 240 µg/mL (≈ 789 µM) | EC50 (Human alphaherpesvirus 3): > 50 µg/mL | EC50 (HEL [8]): > 50 µg/mL | EC50 (HEL [9]): > 20 µg/mL | EC50 (HEL [10]): > 50 µg/mL | Control (HeLa [19]): 88% | Control (L929 [20]): 93% | Control (L1210 [21]): 71%

Nc1nc(O)cc(NC2CC2)n1
EC50 (CCRF-CEM [2]): > 100 µg/mL | EC50 (CCRF-CEM [3]): > 100 µg/mL | EC50 [4]: 133 µg/mL (≈ 800 µM) | EC50 (E6SM [5]): > 400 µg/mL | EC50 (E6SM [6]): > 400 µg/mL | EC50 (E6SM [7]): > 400 µg/mL | EC50 (Human alphaherpesvirus 3): > 50 µg/mL | EC50 (HEL [8]): > 50 µg/mL | EC50 (HEL [9]): > 50 µg/mL | EC50 (HEL [10]): > 50 µg/mL
